Reference: ChEMBL document CHEMBL4406805, “Development of Inhibitors against Mycobacterium abscessus tRNA (m1G37) Methyltransferase (TrmD) Using Fragment-Based Approaches” (J Med Chem, 2019)
Converted amounts (≈) assume the structure as drawn. The source made the active and inactive calls. The rule behind the calls is not given here.

Key:
[1] = Antimycobacterial activity against Mycobacterium abscessus subsp. abscessus ATCC 19977 by CLSI M07-A9 protocol based method; format: functional; settings: Mycobacteroides abscessus
[2] = Binding affinity to Mycobacterium abscessus N-terminal His-tagged 3C protease linked full length tRNA (m1-G37) methyltransferase expressed in Escherichia coli BL21(DE3) by isothermal titration calorimetry; parameters: species or system Mycobacteroides abscessus
Summary of the method: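 ITC at 25 °C. TrmD (33 or 100 μM in cell) was dialysed overnight at 4 °C into 50 mM HEPES pH 7.5, 500 mM NaCl, 5% glycerol, with final DMSO 2–10%. Ligand:protein was 10–20:1. A 0.2 μL injection was discarded, followed by 19×2 or 39×1 μL injections at 60–150 s spacing. No-protein blanks were subtracted. Data were fitted to a one-site model (N fixed at 1 for weak binders). Mostly n = 1 with fit error; SD when n > 1.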

[3] = system: Mycobacteroides abscessus; assay: Binding affinity to Mycobacterium abscessus N-terminal His-tagged 3C protease linked full length tRNA (m1-G37) methyltransferase expressed in Escherichia coli BL21(DE3) assessed as change in melting temperature at 100 uM by SYPRO Orange dye based DSF assay
Summary of the method: (§1)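 DSF with 10 μM Mab TrmD (His-tag cleaved) in 50 mM HEPES pH 7.5, 500 mM NaCl, 5x SYPRO Orange. Final DMSO was 5%, either as ligand stock or as DMSO alone. Samples were ramped from 25 to 95 °C in 0.5 °C steps of 30 s. ΔTm was taken relative to the DMSO control.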

[4] = system: Mycobacterium tuberculosis; assay: Antimycobacterial activity against Mycobacterium tuberculosis H37Rv incubated for 2 weeks in presence of GAST-Fe medium; format: functional; settings: 336 h
[5] = system: Mycobacterium tuberculosis; assay: Antimycobacterial activity against Mycobacterium tuberculosis H37Rv incubated for 2 weeks in presence of 7H9/ADC medium; format: functional; settings: 336 h
[6] = system: Mycobacterium tuberculosis; assay: Antimycobacterial activity against Mycobacterium tuberculosis H37Rv incubated for 2 weeks in presence of 7H9/DPPC medium; format: functional; settings: 336 h
[7] = system: Mycobacteroides abscessus; assay: Binding affinity to Mycobacterium abscessus N-terminal His-tagged 3C protease linked full length tRNA (m1-G37) methyltransferase expressed in Escherichia coli BL21(DE3) after 15 mins by mass Spectrometry
Summary of the method: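 Native nanoESI-MS. His-tag was removed with 3C protease before IMAC and gel filtration. TrmD was exchanged into 200 mM ammonium acetate pH 7.0. Protein (20 μM in titration) was equilibrated at room temperature for at least 15 min alone or with ligand (12.5–100 μM; 100 μM for screening) in 5% DMSO. Read-out was ligand occupancy (singly or doubly bound) of the 13+ and 14+ charge states.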

[8] = system: Mycobacterium tuberculosis; assay: Antimycobacterial activity against Mycobacterium tuberculosis H37Rv incubated for 2 weeks in presence of 7H9/glucose medium; format: functional; settings: 336 h
[9] = system: Mycobacteroides abscessus; assay: Binding affinity to Mycobacterium abscessus N-terminal His-tagged 3C protease linked full length tRNA (m1-G37) methyltransferase expressed in Escherichia coli BL21(DE3) assessed as change in melting temperature at 5 mM by SYPRO Orange dye based DSF assay; summary of the method: as §1
[10] = system: Mycobacteroides abscessus; assay: Binding affinity to Mycobacterium abscessus N-terminal His-tagged 3C protease linked full length tRNA (m1-G37) methyltransferase expressed in Escherichia coli BL21(DE3) by reverse isothermal titration calorimetry
Summary of the method: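 Reverse ITC at 25 °C. 420 μM TrmD was injected into 35 μM ligand in the cell. Buffer was 50 mM HEPES pH 7.5, 500 mM NaCl, 5% glycerol with DMSO; blank titrations were subtracted. Data were fitted to a one-site binding model, otherwise as for forward titrations.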

Compound	Kd [2] [µM]	ΔTm [3] [°C]	other results
N#Cc1c(N)n[nH]c1-c1ccc2ccn(Cc3ccncc3)c2c1	0.12	11.5	MIC [1]: 50 µM (≈ 15.7 µg/mL); MIC [4]: 50 µM; MIC [5]: > 100 µM
COc1cc(COC(=O)c2cn[nH]c2)cc(Cc2cccnc2)c1	12	3	–
COc1cc(COC(=O)c2cn[nH]c2)cc(-c2cccnc2)c1	6.7	3.8	–
COc1ccc(Cn2ccc3ccc(-c4cc(N)n[nH]4)cc32)cc1	59	3.4	–
N#Cc1c(N)n[nH]c1-c1ccc2ccn(Cc3cccnc3)c2c1	0.18	10.5	–
N#Cc1c(N)n[nH]c1-c1ccc2ccn(Cc3ccc(CN4CCCC4)cc3)c2c1	27	12.9	MIC [1]: 50 µM (≈ 19.8 µg/mL); MIC [6]: 12.5 µM; Activity [7]: Active; MIC [5]: > 100 µM; MIC [8]: 25 µM
CCOC(=O)c1cn[nH]c1	89	0.4	ΔTm [9]: 4 °C
CN1CCCC(Cn2ccc3ccc(-c4[nH]nc(N)c4C#N)cc32)C1 (racemic)	0.36	10.9	Activity [10]: Active
CN1CCCCC1Cn1ccc2ccc(-c3[nH]nc(N)c3C#N)cc21 (racemic)	0.59	8.8	–
OB(O)c1ccc2cc[nH]c2c1	260	–	ΔTm [9]: 4 °C
N#Cc1c(N)n[nH]c1-c1ccc2ccn(Cc3cccnc3O)c2c1	3.2	5.5	–
CN1CCN(Cc2ccc(Cn3ccc4ccc(-c5[nH]nc(N)c5C#N)cc43)cc2)CC1	73	12	MIC [1]: 50 µM (≈ 21.3 µg/mL); MIC [6]: 6.3 µM; MIC [4]: 25 µM; MIC [8]: 12.5 µM
OB(O)c1ccc2[nH]ccc2c1	–	–	ΔTm [9]: 1.3 °C
Cc1ccc(-c2cc(N)[nH]n2)cc1	–	–	ΔTm [9]: 1.4 °C
COC(=O)COc1cccc(COC(=O)c2cn[nH]c2)c1	10	2.6	–
O=C(OCc1cccc(OCCc2ccccc2)c1)c1cn[nH]c1	–	3	–
Nc1cc(-c2ccc3ccn(Cc4ccc(CN5CCCCC5)cc4)c3c2)[nH]n1	–	7.2	MIC [1]: 50 µM (≈ 19.3 µg/mL); MIC [6]: 12.5 µM; MIC [4]: 50 µM; MIC [5]: > 100 µM; MIC [8]: 25 µM
O=C(OCc1cccc(OCc2ccccn2)c1)c1cn[nH]c1	–	2.5	–
Cc1c(N)n[nH]c1-c1ccc2ccn(Cc3ccc(CN4CCCC4)cc3)c2c1	–	6.1	–
COc1cccc(-c2cc(N)n[nH]2)c1	–	–	ΔTm [9]: -0.5 °C
NC(=O)c1ccccc1Cn1ccc2ccc(-c3cc(N)n[nH]3)cc21	–	1.4	–
CCOc1cccc(COC(=O)c2cn[nH]c2)c1	11	3.1	–
N#Cc1c(N)n[nH]c1-c1ccc2c(Cl)cn(Cc3cccnc3)c2c1	8.5	5.8	–
N#Cc1c(N)n[nH]c1-c1ccc2ccn(Cc3ccccc3)c2c1	–	10.1	Activity [7]: Active
CC(C)N1CCN(Cc2ccc(Cn3ccc4ccc(-c5[nH]nc(N)c5C#N)cc43)cc2)CC1	–	11.9	MIC [1]: 50 µM (≈ 22.7 µg/mL); MIC [6]: 1.6 µM; MIC [4]: 6.3 µM; MIC [5]: 12.5 µM; MIC [8]: 2.3 µM

Compound	Kd [2] [µM]	ΔTm [3] [°C]	other results
N#Cc1c(N)n[nH]c1-c1ccc2cc[nH]c2c1	5	4.4	–
COc1cc(COC(=O)c2cn[nH]c2)cc(N2CCCC2)c1	10	3	–
Nc1cc(-c2ccc3cc[nH]c3c2)[nH]n1	110	1.1	ΔTm [9]: 4.8 °C
N#Cc1c(N)n[nH]c1-c1ccc2ccn(Cc3ccnc4ccccc34)c2c1	–	10.3	–
N#Cc1c(N)n[nH]c1-c1ccc2ccn(Cc3ccc(CN4CCCC4)cn3)c2c1	92	12	MIC [1]: 50 µM (≈ 19.9 µg/mL)
Nc1cc(-c2ccc3ccn(Cc4ccc(CN5CCCC5)cc4)c3c2)[nH]n1	490	7	MIC [1]: 50 µM (≈ 18.6 µg/mL); MIC [6]: 6.3 µM; MIC [4]: 25 µM; MIC [5]: 100 µM; MIC [8]: 12.5 µM
N#Cc1c(N)n[nH]c1-c1ccc2ccn(Cc3ccc(CN4CCOCC4)cc3)c2c1	–	12.6	MIC [1]: 50 µM (≈ 20.6 µg/mL); MIC [6]: 50 µM; MIC [4]: 50 µM; MIC [5]: > 100 µM; MIC [8]: 100 µM
COc1cccc(Cn2ccc3ccc(-c4cc(N)n[nH]4)cc32)c1	13	4.6	–
Nc1cc(-c2ccc3ccn(Cc4ccccc4)c3c2)[nH]n1	19	3.4	Activity [7]: Active
N#Cc1c(N)n[nH]c1-c1ccc2ccn(Cc3ccc(O)nc3)c2c1	1.3	8.3	–
COc1cccc(COC(=O)c2cn[nH]c2)c1	14	3.5	–
CCOC(=O)c1cnn(CC#Cc2cc(COC(=O)c3cn[nH]c3)cc(OC)c2)c1	4.6	9.6	–
COc1ccc(-c2cc(N)[nH]n2)cc1	170	–	ΔTm [9]: 3 °C
O=C(O)c1ccc2cc[nH]c2c1	–	–	ΔTm [9]: -0.6 °C
COC(=O)c1ccc(COC(=O)c2cn[nH]c2)cc1	–	0.9	–
N#Cc1cccc(COC(=O)c2cn[nH]c2)c1	30	2.8	–
N#Cc1ccccc1Cn1ccc2ccc(-c3cc(N)n[nH]3)cc21	12	4.4	–
O=C(OCc1ccc([N+](=O)[O-])cc1)c1cn[nH]c1	–	0.4	–
Nc1cc(-c2ccccc2)n[nH]1	–	–	ΔTm [9]: 1.5 °C
O=C(OCc1ccccc1)c1cn[nH]c1	33	3.1	–
CCNC(=O)c1cn[nH]c1	–	–	ΔTm [9]: 0.4 °C
Nc1cc(-c2ccc3ccn(Cc4ccccn4)c3c2)[nH]n1	12	3.1	–
N#Cc1c(N)n[nH]c1-c1ccc2ccn(Cc3ccccn3)c2c1	0.5	8.3	–
N#Cc1c(N)n[nH]c1-c1ccc2ccn(Cc3ccc(CN4CCCCC4)cc3)c2c1	–	12.6	MIC [1]: 50 µM (≈ 20.5 µg/mL); MIC [4]: 50 µM; MIC [5]: 100 µM; MIC [8]: 25 µM
